The source of these data is ChEMBL document CHEMBL1128718, “2-Substituted penems with amino acid-related side chains: synthesis and antibacterial activity of a new series of beta-lactam antibiotics” (1995).

What all share (type): functional
Assay [1] relates to Escherichia coli. The assay can be described thus: In Vitro antibacterial activity against (Ec) Escherichia coli ATCC 25922. An outline of the steps:
(§1)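 Panel of standard ATCC strains plus modified strains: methicillin-resistant, hyperpermeable, β-lactamase-producing (TEM1, TEM2, SHV) and β-lactamase-lacking. MIC determined in Mueller Hinton 2 medium, inoculum 10⁴ cells/mL, incubated 24 h at 37 °C.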

In assay [2] the test system is Staphylococcus aureus. Put plainly: In vitro antibacterial activity against Sa MR(II) homogeneous methicillin resistant Staphylococcus aureus. An outline of the steps:
(§2)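 MIC was determined in Mueller Hinton 2 medium with an inoculum of 10⁴ cells/mL and incubation for 24 h at 37 °C. Strains: Sa(I) is S. aureus ATCC 29213; Sa MR(I) is a heterogeneous methicillin-resistant S. aureus; Sa MR(II) is a homogeneous methicillin-resistant S. aureus.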

Assay [3] concerns Escherichia coli. Put plainly: In Vitro antibacterial activity against (Ec TEM2) Escherichia coli […] strain. An outline of the steps: as §1
Assay [4] relates to Pseudomonas aeruginosa. Put plainly: In Vitro antibacterial activity against (Pa) Pseudomonas aeruginosa ATCC 27853. An outline of the steps: as §1
For assay [5], the system named is Escherichia coli. Put plainly: In Vitro antibacterial activity against (Ec TEM1) Escherichia coli […] strain. An outline of the steps:
as §1

Assay [6] has as its system Staphylococcus aureus. The assay can be described thus: In vitro antibacterial activity against Sa(II) Staphylococcus aureus ATCC 25923. An outline of the steps:
as §1

The subject of assay [7] is Escherichia coli. The assay can be described thus: In Vitro antibacterial activity against (Ec DC2) hyperpermeable Escherichia coli strain. An outline of the steps: as §1
Assay [8] concerns Staphylococcus aureus. The assay can be described thus: In vitro antibacterial activity against Sa MR(I) heterogeneous methicillin resistant Staphylococcus aureus. An outline of the steps: as §2
The subject of assay [9] is Escherichia coli. Put plainly: In Vitro antibacterial activity against (Ec L) Escherichia coli […] strain. An outline of the steps: as §1
For assay [10], the system named is Escherichia coli. The assay can be described thus: In Vitro antibacterial activity against (Ec SHV) Escherichia coli […] strain. An outline of the steps:
as §1

The test system of the next assay is Enterococcus faecalis. The assay can be described thus: In Vitro antibacterial activity against (Ef) Enterococcus faecalis ATCC 29212. An outline of the steps: as §1
The test system of assay [11] is Pseudomonas aeruginosa. Put plainly: In Vitro antibacterial activity against (Pa G242) hyperpermeable Pseudomonas aeruginosa strain. An outline of the steps: as §1
The test system of assay [12] is Staphylococcus aureus. Put plainly: In vitro antibacterial activity against Sa(I) Staphylococcus aureus ATCC 29213. An outline of the steps: as §2
Assay [13] concerns Pseudomonas aeruginosa. The assay can be described thus: In Vitro antibacterial activity against (Pa) hyperpermeable Pseudomonas aeruginosa […] strain. An outline of the steps: as §1

Structures are written as SMILES. Values after ≈ are worked out from the molar mass of the structure shown. A value given as a limit tells only on which side of the number the result lay.

As to `C[C@@H](O)[C@H]1C(=O)N2C(C(=O)O)=C(CN(C)C(CO)C(N)=O)S[C@H]12` (some centres undefined), the MIC with Escherichia coli [1] is 0.12 µg/mL (≈ 0.347 µM); against Staphylococcus aureus [2], 8 µg/mL (≈ 23.2 µM); against Escherichia coli [3] it was 1 µg/mL (≈ 2.9 µM); in the assay with Pseudomonas aeruginosa [4], more than 64 µg/mL; with Escherichia coli [5], 1 µg/mL (≈ 2.9 µM); against Staphylococcus aureus [6], 0.06 µg/mL (≈ 0.174 µM). For the same compound, the MIC turned out to be 1 µg/mL (≈ 2.9 µM) in the assay on Escherichia coli [7]; 0.25 µg/mL (≈ 0.724 µM) against Staphylococcus aureus [8]; 0.5 µg/mL (≈ 1.45 µM) against Escherichia coli [9]; 2 µg/mL (≈ 5.79 µM) against Escherichia coli [10]; 4 µg/mL (≈ 11.6 µM) in the assay with Enterococcus faecalis; 1 µg/mL (≈ 2.9 µM) in the assay on Pseudomonas aeruginosa [11]. The values for the MIC against Staphylococcus aureus [12] and against Pseudomonas aeruginosa [13] were 0.12 µg/mL (≈ 0.347 µM) and 8 µg/mL (≈ 23.2 µM), respectively.
`C[C@@H](O)[C@H]1C(=O)N2C(C(=O)O)=C(CN3CC3C(N)=O)S[C@H]12` (some centres undefined): the MIC against Escherichia coli [1] is 2 µg/mL (≈ 6.38 µM); in the assay on Staphylococcus aureus [2], 8 µg/mL (≈ 25.5 µM); against Escherichia coli [3] it was 2 µg/mL (≈ 6.38 µM); against Pseudomonas aeruginosa [4], more than 64 µg/mL; in the assay with Escherichia coli [5], 2 µg/mL (≈ 6.38 µM); in the assay with Staphylococcus aureus [6], 0.25 µg/mL (≈ 0.798 µM). Moreover, the minimum inhibitory concentration (MIC) with Escherichia coli [7] turned out to be 4 µg/mL (≈ 12.8 µM); against Staphylococcus aureus [8] it was 0.25 µg/mL (≈ 0.798 µM); with Escherichia coli [9], 4 µg/mL (≈ 12.8 µM); against Escherichia coli [10], 4 µg/mL (≈ 12.8 µM); with Enterococcus faecalis, 16 µg/mL (≈ 51.1 µM); against Pseudomonas aeruginosa [11], 2 µg/mL (≈ 6.38 µM). Besides, the minimum inhibitory concentration (MIC) was found to be 0.5 µg/mL (≈ 1.6 µM) against Staphylococcus aureus [12] and 1 µg/mL (≈ 3.19 µM) in the assay on Pseudomonas aeruginosa [13].
Consider `C[C@@H](O)[C@H]1C(=O)N2C(C(=O)O)=C(CN(C)CCC(N)=O)S[C@H]12`, for which the MIC is 0.5 µg/mL (≈ 1.52 µM) with Escherichia coli [1]; 2 µg/mL (≈ 6.07 µM) against Staphylococcus aureus [2]; 1 µg/mL (≈ 3.04 µM) with Escherichia coli [3]; more than 64 µg/mL in the assay on Pseudomonas aeruginosa [4]; 1 µg/mL (≈ 3.04 µM) in the assay with Escherichia coli [5]; 0.06 µg/mL (≈ 0.182 µM) against Staphylococcus aureus [6]. In addition, the minimum inhibitory concentration (MIC) with Escherichia coli [7] was 2 µg/mL (≈ 6.07 µM); in the assay on Staphylococcus aureus [8] it was 0.12 µg/mL (≈ 0.364 µM); with Escherichia coli [9], 1 µg/mL (≈ 3.04 µM); against Escherichia coli [10], 1 µg/mL (≈ 3.04 µM); against Enterococcus faecalis it was 16 µg/mL (≈ 48.6 µM); against Pseudomonas aeruginosa [11], 1 µg/mL (≈ 3.04 µM). The MIC is 0.12 µg/mL (≈ 0.364 µM) against Staphylococcus aureus [12] and 2 µg/mL (≈ 6.07 µM) in the assay on Pseudomonas aeruginosa [13].
With `C[C@@H](O)[C@H]1C(=O)N2C(C(=O)O)=C(CN(C)C(Cc3ccccc3)C(N)=O)S[C@H]12` (some centres undefined), the minimum inhibitory concentration (MIC) against Escherichia coli [1] is 16 µg/mL (≈ 39.5 µM); against Staphylococcus aureus [2] it was 2 µg/mL (≈ 4.93 µM); with Escherichia coli [3], more than 64 µg/mL; against Pseudomonas aeruginosa [4], more than 64 µg/mL; in the assay on Escherichia coli [5], 32 µg/mL (≈ 78.9 µM); against Staphylococcus aureus [6] it was 0.015 µg/mL (≈ 0.037 µM). Further, the MIC is 1 µg/mL (≈ 2.47 µM) in the assay with Escherichia coli [7]; 0.12 µg/mL (≈ 0.296 µM) against Staphylococcus aureus [8]; more than 64 µg/mL in the assay with Escherichia coli [9]; 4 µg/mL (≈ 9.86 µM) against Enterococcus faecalis; 0.12 µg/mL (≈ 0.296 µM) with Staphylococcus aureus [12]; more than 64 µg/mL in the assay with Pseudomonas aeruginosa [13].
Consider `C[C@@H](O)[C@H]1C(=O)N2C(C(=O)O)=C(CN(C)CC(=O)N(C)C)S[C@H]12`, for which the MIC against Escherichia coli [1] is 0.5 µg/mL (≈ 1.46 µM); in the assay with Staphylococcus aureus [2], 4 µg/mL (≈ 11.6 µM); in the assay on Escherichia coli [3], 1 µg/mL (≈ 2.91 µM); against Pseudomonas aeruginosa [4] it was more than 64 µg/mL; against Escherichia coli [5], 1 µg/mL (≈ 2.91 µM); against Staphylococcus aureus [6] it was 0.12 µg/mL (≈ 0.349 µM). Also, the minimum inhibitory concentration (MIC) with Escherichia coli [7] came out at 1 µg/mL (≈ 2.91 µM); in the assay on Escherichia coli [9] it was 0.5 µg/mL (≈ 1.46 µM); with Escherichia coli [10] it was 1 µg/mL (≈ 2.91 µM); in the assay on Pseudomonas aeruginosa [11] it was 0.5 µg/mL (≈ 1.46 µM); in the assay on Staphylococcus aureus [12] it was 0.25 µg/mL (≈ 0.728 µM); in the assay with Pseudomonas aeruginosa [13], 4 µg/mL (≈ 11.6 µM).
For `C[C@@H](O)[C@H]1C(=O)N2C(C(=O)O)=C(CN3CCC(C(N)=O)CC3)S[C@H]12`, the minimal inhibitory concentration (MIC) in the assay on Escherichia coli [1] was 2 µg/mL (≈ 5.63 µM); in the assay with Staphylococcus aureus [2], 2 µg/mL (≈ 5.63 µM); in the assay on Escherichia coli [3], 2 µg/mL (≈ 5.63 µM); in the assay with Pseudomonas aeruginosa [4] it was more than 64 µg/mL; against Escherichia coli [5] it was 2 µg/mL (≈ 5.63 µM); against Staphylococcus aureus [6], 0.015 µg/mL (≈ 0.0422 µM). The MIC in the assay on Escherichia coli [7] is 2 µg/mL (≈ 5.63 µM); against Staphylococcus aureus [8], 0.12 µg/mL (≈ 0.338 µM); with Escherichia coli [9] it was 2 µg/mL (≈ 5.63 µM); against Escherichia coli [10], 2 µg/mL (≈ 5.63 µM); against Enterococcus faecalis it was 16 µg/mL (≈ 45 µM); in the assay on Pseudomonas aeruginosa [11], 2 µg/mL (≈ 5.63 µM). In addition, the MIC came out at 0.06 µg/mL (≈ 0.169 µM) in the assay with Staphylococcus aureus [12] and 1 µg/mL (≈ 2.81 µM) in the assay on Pseudomonas aeruginosa [13].
As for `C[C@@H](O)[C@H]1C(=O)N2C(C(=O)O)=C(CN3C[C@H](O)C[C@@H]3C(N)=O)S[C@H]12`, the minimum inhibitory concentration (MIC) with Escherichia coli [1] is 2 µg/mL (≈ 5.6 µM); in the assay on Staphylococcus aureus [2] it was 8 µg/mL (≈ 22.4 µM); against Escherichia coli [3], 2 µg/mL (≈ 5.6 µM); against Pseudomonas aeruginosa [4] it was more than 64 µg/mL; with Escherichia coli [5] it was 2 µg/mL (≈ 5.6 µM); with Staphylococcus aureus [6], 0.25 µg/mL (≈ 0.7 µM). For the same compound, the minimal inhibitory concentration (MIC) in the assay with Escherichia coli [7] came to 2 µg/mL (≈ 5.6 µM); in the assay on Staphylococcus aureus [8] it was 0.25 µg/mL (≈ 0.7 µM); in the assay on Escherichia coli [9], 2 µg/mL (≈ 5.6 µM); against Escherichia coli [10], 2 µg/mL (≈ 5.6 µM); against Enterococcus faecalis, 32 µg/mL (≈ 89.5 µM); with Pseudomonas aeruginosa [11] it was 2 µg/mL (≈ 5.6 µM). The results for the minimal inhibitory concentration (MIC) with Staphylococcus aureus [12] and against Pseudomonas aeruginosa [13] were 0.25 µg/mL (≈ 0.7 µM) and 0.5 µg/mL (≈ 1.4 µM), respectively.
